Measured values as given in ChEMBL document CHEMBL1148470, “Synthesis, SAR, crystal structure, and biological evaluation of benzoquinoliziniums as activators of wild-type and mutant cystic fibrosis transmembrane conductance regulator channels” (J Med Chem, 2004).

How the values were obtained:
[1] = target: T1, Cystic fibrosis transmembrane conductance regulator (Homo sapiens, UniProt P13569); test: Percent activation of wild type CFTR dependent efflux was determined by measuring the rate of iodide [125I]- efflux from transfected CHO cells; assay type: functional, cell-based; parameters: concentration or dose not given beside the values
In short: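 CHO cells stably expressing wild-type CFTR (MEM, 7% FBS, 100 μM methotrexate), grown in 24-well plates. Loaded 30 min at 37 °C in efflux buffer (NaCl/KCl/MgCl2/glucose/HEPES, pH 7.4) with 1 μM KI and 125I; medium sampled every 1 min up to 11 min, drug after four baseline aliquots, compounds at 250 μM. Peak efflux rate expressed relative to 5 μM forskolin (=100%); mean ± SEM, n experiments.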
Target sequence in this assay (P13569 whole entry, looked up): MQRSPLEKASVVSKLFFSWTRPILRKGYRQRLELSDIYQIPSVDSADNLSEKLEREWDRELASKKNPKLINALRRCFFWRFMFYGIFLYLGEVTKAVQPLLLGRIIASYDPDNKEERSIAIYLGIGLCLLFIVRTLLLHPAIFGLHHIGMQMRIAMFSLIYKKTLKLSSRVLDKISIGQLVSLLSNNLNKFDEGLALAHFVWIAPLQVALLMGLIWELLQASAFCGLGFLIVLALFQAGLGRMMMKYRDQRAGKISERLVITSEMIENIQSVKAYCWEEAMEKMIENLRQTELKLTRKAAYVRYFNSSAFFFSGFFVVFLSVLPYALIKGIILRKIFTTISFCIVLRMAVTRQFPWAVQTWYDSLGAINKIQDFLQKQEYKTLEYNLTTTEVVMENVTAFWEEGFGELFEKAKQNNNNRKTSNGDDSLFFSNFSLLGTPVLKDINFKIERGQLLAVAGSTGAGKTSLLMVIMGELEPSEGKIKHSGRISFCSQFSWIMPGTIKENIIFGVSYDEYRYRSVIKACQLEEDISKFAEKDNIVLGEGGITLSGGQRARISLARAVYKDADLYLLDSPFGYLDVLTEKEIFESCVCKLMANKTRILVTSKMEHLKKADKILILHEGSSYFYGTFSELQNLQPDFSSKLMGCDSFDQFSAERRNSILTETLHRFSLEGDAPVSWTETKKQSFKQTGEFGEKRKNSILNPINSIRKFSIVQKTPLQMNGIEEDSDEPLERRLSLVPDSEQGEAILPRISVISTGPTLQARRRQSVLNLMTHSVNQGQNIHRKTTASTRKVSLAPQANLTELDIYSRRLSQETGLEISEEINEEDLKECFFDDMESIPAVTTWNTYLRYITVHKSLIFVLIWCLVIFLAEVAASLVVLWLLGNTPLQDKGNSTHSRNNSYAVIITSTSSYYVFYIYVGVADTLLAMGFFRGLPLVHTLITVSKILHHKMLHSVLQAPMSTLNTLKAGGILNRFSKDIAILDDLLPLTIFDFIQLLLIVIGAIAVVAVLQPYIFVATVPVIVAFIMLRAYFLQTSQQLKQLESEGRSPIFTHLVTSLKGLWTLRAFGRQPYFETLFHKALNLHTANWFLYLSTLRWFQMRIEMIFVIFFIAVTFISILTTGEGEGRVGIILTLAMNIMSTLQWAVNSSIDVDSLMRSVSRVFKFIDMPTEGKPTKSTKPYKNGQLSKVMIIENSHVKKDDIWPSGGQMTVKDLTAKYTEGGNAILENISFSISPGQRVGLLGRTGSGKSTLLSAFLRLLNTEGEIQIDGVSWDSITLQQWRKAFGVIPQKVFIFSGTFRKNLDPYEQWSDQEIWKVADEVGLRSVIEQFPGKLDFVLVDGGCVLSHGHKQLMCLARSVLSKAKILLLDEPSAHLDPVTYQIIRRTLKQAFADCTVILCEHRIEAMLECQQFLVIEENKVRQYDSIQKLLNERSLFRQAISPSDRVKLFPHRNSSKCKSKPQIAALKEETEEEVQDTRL

[2] = target: Cystic fibrosis transmembrane conductance regulator (Homo sapiens, UniProt P13569, G551D); test: Half-Maximal effective concentration of compound required to stimulate of G551D-CFTR activity in the presence of 10 uM Fsk; assay type: functional
Sequence of Cystic fibrosis transmembrane conductance regulator (Homo sapiens, UniProt P13569, G551D) (P13569 whole entry G551D): as the sequence (P13569 whole entry, looked up) above, with G551D counted along it
In short: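 G551D-CFTR stably expressed in CHO cells. The ¹²⁵I efflux assay was run on a robot: cells were loaded for 30 min at 37 °C in HEPES buffer pH 7.4 containing 1 μM KI and 1 μCi/mL ¹²⁵I, and efflux was sampled each minute for up to 11 min (4 baseline samples). Cells were exposed to 10 μM Fsk, then to increasing compound concentrations. EC50 came from %-of-maximal-effect curves, n = 6, mean ± SEM.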

[3] = target: T1, Cystic fibrosis transmembrane conductance regulator; test: Half-Maximal effective concentration of compound required to stimulate of wild type-CFTR activity in the presence of 1 uM Fsk
Target sequence in this assay (P13569 whole entry): as the sequence (P13569 whole entry, looked up) above

Row | Compound | Activation [1] [%] | EC50 [2] [µM] | EC50 [3] [µM]
1 | Nc1cc2[n+](c3cccc(Cl)c13)CCc1c-2[nH]c2ccccc12 | 30 |  | 
2 | CCOC(=O)c1c(O)c2cc(F)ccc2[n+]2ccccc12 | < 5 |  | 
3 | Oc1c2c3c(ccc[n+]3c3cccc(F)c13)CC2 | < 5 |  | 
4 | CCCCCc1c(O)c2cccc(Cl)c2[n+]2ccccc12 | 38 | 20 | 21
5 | CCCCc1c(O)c2cccc(Cl)c2[n+]2ccccc12 | 45 | 34 | 23.5
6 | Nc1cc2[n+](c3c(Cl)cccc13)CCc1c-2[nH]c2ccccc12 | 46 |  | 
7 | Nc1cc2[n+](c3ccc(Cl)cc13)CCc1c-2[nH]c2ccccc12 | 6 |  | 
8 | CCOC(=O)c1c(O)c2ccc(F)cc2[n+]2ccccc12 | 6 |  | 
9 | Oc1c(-c2ccccc2)c2cccc[n+]2c2c(Cl)cccc12 | 6 |  | 
10 | CCOC(=O)c1c(O)c2c(F)cccc2[n+]2ccccc12 | 8 |  | 
11 | C=C[C@@]1(C)CC(=O)[C@]2(O)[C@@]3(C)[C@@H](O)CCC(C)(C)[C@@H]3[C@H](O)[C@H](OC(C)=O)[C@@]2(C)O1 | 100 |  | 
12 | CC(C)Cc1c(O)c2cccc(Cl)c2[n+]2ccccc12 | 26 | 32 | 26
13 | CCCCc1c(O)c2c(Cl)cccc2[n+]2ccccc12 | 33 | 0.75 | 1.7

Continued, values first:

Row | Activation [1] [%] | EC50 [2] [µM] | EC50 [3] [µM] | Compound
14 | 19 |  |  | Cc1c(O)c2cccc(Cl)c2[n+]2ccccc12
15 | 32 | 48 | 54.2 | CCCc1c(O)c2cccc(Cl)c2[n+]2ccccc12
16 | 16 |  |  | Oc1cc2cccc[n+]2c2cc(F)ccc12
17 | 24 | > 200 | 141 | Oc1cc2cccc[n+]2c2c(Cl)cccc12
18 | < 5 |  |  | Nc1cc2cccc[n+]2c2c(Cl)cccc12
19 | 20 | > 200 | 146 | Oc1cc2cccc[n+]2c2cccc(Cl)c12
20 | 11 |  |  | Oc1cc2cccc[n+]2c2ccc(F)cc12
21 | 37 | 95 | 70.5 | CCOC(=O)c1c(O)c2cccc(F)c2[n+]2ccccc12
22 | < 5 |  |  | Oc1cc2cccc[n+]2c2cccc(F)c12
23 | < 5 |  |  | Nc1cc2cccc[n+]2c2cccc(Cl)c12
24 | < 5 |  |  | Oc1cc2cccc[n+]2c2cc(Cl)ccc12
25 | 18 |  |  | Oc1cc2cccc[n+]2c2ccc(Cl)cc12
26 | < 5 |  |  | Oc1cc2cccc[n+]2c2c(F)cccc12
